Source: ChEMBL document CHEMBL2062469, “1-(2-Mercaptobenzenesulfonyl)-3-hydroxyguanidines--novel potent antiproliferatives, synthesis and in vitro biological activity” (2012)

Assays:
Assay type in all cases: functional
CCRF-CEM = test: Cytostatic activity against human CCRF-CEM cells
In short: (§1)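 NCI-60 human tumor cell line screen run by the US National Cancer Institute under the NIH Developmental Therapeutics Program protocol. A single-dose prescreen at 10 µM came first. Selected compounds then went into the 5-dose assay. Cytostatic activity is reported as GI50 (µM).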

HL-60(TB) = test: Cytostatic activity against human HL-60(TB) cells
In short: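 NCI-60 panel screen run per the NIH Developmental Therapeutics Program protocol. Agents first went through a one-dose test at 10 µM. Selected compounds were then run in a 5-dose assay, from which GI50 and TGI values were derived.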

K562 = test: Cytostatic activity against human K562 cells; in short: as §1
MOLT-4 = test: Cytostatic activity against human MOLT4 cells; in short: as §1
[1] = Cytostatic activity against human […] cells; in short: as §1
SR = test: Cytostatic activity against human SR cells
In short: (§2)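 Human tumour cell lines from the NCI-60 panel, tested at the US National Cancer Institute under the NIH Developmental Therapeutics Program protocol. A single-dose prescreen at 10 µM came first. Selected compounds then went to a 5-dose assay, which gave GI50 and TGI values in µM.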

A549 = test: Cytostatic activity against human A549/ATCC cells; in short: as §1
EKVX = test: Cytostatic activity against human EKVX cells; in short: as §1
HOP-62 = test: Cytostatic activity against human HOP62 cells; in short: as §1
HOP-92 = test: Cytostatic activity against human HOP92 cells; in short: as §1
NCI-H226 = test: Cytostatic activity against human NCI-H226 cells; in short: as §1
NCI-H23 = test: Cytostatic activity against human NCI-H23 cells; in short: as §1
NCI-H322M = test: Cytostatic activity against human NCI-H322M cells; in short: as §1
NCI-H460 = test: Cytostatic activity against human NCI-H460 cells; in short: as §1
NCI-H522 = test: Cytostatic activity against human NCI-H522 cells; in short: as §1
COLO 205 = test: Cytostatic activity against human COLO205 cells; in short: as §1
HCC 2998 = test: Cytostatic activity against human HCC2998 cells; in short: as §1
HCT-116 = test: Cytostatic activity against human HCT116 cells; in short: as §1
HCT-15 = test: Cytostatic activity against human HCT15 cells; in short: as §1
HT-29 = test: Cytostatic activity against human HT-29 cells; in short: as §1
KM12 = test: Cytostatic activity against human KM12 cells; in short: as §1
SW-620 = test: Cytostatic activity against human SW620 cells; in short: as §2
SF-268 = test: Cytostatic activity against human SF268 cells; in short: as §1
SF-295 = test: Cytostatic activity against human SF295 cells; in short: as §1
SF-539 = test: Cytostatic activity against human SF539 cells; in short: as §1
SNB-19 = test: Cytostatic activity against human SNB19 cells; in short: as §1
SNB-75 = test: Cytostatic activity against human SNB75 cells; in short: as §2
U-251 = test: Cytostatic activity against human U251 cells; in short: as §2
LOX IMVI = test: Cytostatic activity against human LOXIMVI cells; in short: as §1
Malme-3M = test: Cytostatic activity against human MALME-3M cells; in short: as §1
M14 = test: Cytostatic activity against human M14 cells; in short: as §1
MDA-MB-435 = test: Cytostatic activity against human MDA-MB-435 cells; in short: as §1
SK-MEL-2 = test: Cytostatic activity against human SK-MEL-2 cells; in short: as §1
SK-MEL-28 = test: Cytostatic activity against human SK-MEL-28 cells; in short: as §1
SK-MEL-5 = test: Cytostatic activity against human SK-MEL-5 cells; in short: as §1
UACC-257 = test: Cytostatic activity against human UACC257 cells; in short: as §2
UACC-62 = test: Cytostatic activity against human UACC62 cells; in short: as §2
IGROV-1 = test: Cytostatic activity against human IGROV1 cells; in short: as §1
OVCAR-3 = test: Cytostatic activity against human OVCAR3 cells; in short: as §1
OVCAR-4 = test: Cytostatic activity against human OVCAR4 cells; in short: as §1
OVCAR-5 = test: Cytostatic activity against human OVCAR5 cells; in short: as §1
OVCAR-8 = test: Cytostatic activity against human OVCAR8 cells; in short: as §1
NCI/ADR-RES = test: Cytostatic activity against human NCI-ADR-RES cells; in short: as §1
A498 = test: Cytostatic activity against human A498 cells; in short: as §1
ACHN = test: Cytostatic activity against human ACHN cells; in short: as §1
CAKI-1 = test: Cytostatic activity against human Caki1 cells; in short: as §1
RXF 393 = test: Cytostatic activity against human RXF393 cells; in short: as §1
SN12C = test: Cytostatic activity against human SN12C cells; in short: as §1
TK-10 = test: Cytostatic activity against human TK10 cells; in short: as §2
UO-31 = test: Cytostatic activity against human UO31 cells; in short: as §2
PC-3 = test: Cytostatic activity against human PC3 cells; in short: as §1
DU-145 = test: Cytostatic activity against human DU145 cells; in short: as §1
MCF7 = test: Cytostatic activity against human MCF7 cells; in short: as §1
MDA-MB-231 = test: Cytostatic activity against human MDA-MB-231/ATCC cells; in short: as §1
Hs-578T = test: Cytostatic activity against human Hs 578T cells; in short: as §1
T47D = test: Cytostatic activity against human T47D cells; in short: as §2
MDA-MB-468 = test: Cytostatic activity against human MDA-MB-468 cells; in short: as §1

N=C(NO)NS(=O)(=O)c1cc(-c2nnc(-c3ccc(Cl)cc3)s2)c(Cl)cc1SCc1ccccc1
GI50 (CCRF-CEM): 840 nM
TGI (CCRF-CEM): 3830 nM
GI50 (HL-60(TB)): 1780 nM
TGI (HL-60(TB)): 4530 nM
GI50 (K562): 2230 nM
TGI (K562): 6310 nM
GI50 (MOLT-4): 1250 nM
TGI (MOLT-4): 3570 nM
GI50 [1]: 1740 nM
TGI [1]: 4340 nM
GI50 (SR): 1450 nM
TGI (SR): 4200 nM
GI50 (A549): 2250 nM
TGI (A549): 5640 nM
GI50 (EKVX): 1990 nM
TGI (EKVX): 4120 nM
GI50 (HOP-62): 2050 nM
TGI (HOP-62): 3980 nM
GI50 (HOP-92): 2760 nM
TGI (HOP-92): 7420 nM
GI50 (NCI-H226): 2070 nM
TGI (NCI-H226): 4050 nM
GI50 (NCI-H23): 1700 nM
TGI (NCI-H23): 3730 nM
GI50 (NCI-H322M): 1930 nM
TGI (NCI-H322M): 3990 nM
GI50 (NCI-H460): 1730 nM
TGI (NCI-H460): 3490 nM
GI50 (NCI-H522): 1670 nM
TGI (NCI-H522): 3410 nM
GI50 (COLO 205): 1890 nM
TGI (COLO 205): 3740 nM
GI50 (HCC 2998): 1810 nM
TGI (HCC 2998): 3420 nM
GI50 (HCT-116): 1560 nM
TGI (HCT-116): 3110 nM
GI50 (HCT-15): 1570 nM
TGI (HCT-15): 3170 nM
GI50 (HT-29): 1670 nM
TGI (HT-29): 3130 nM
GI50 (KM12): 1750 nM
TGI (KM12): 3330 nM
GI50 (SW-620): 1470 nM
TGI (SW-620): 3070 nM
GI50 (SF-268): 1900 nM
TGI (SF-268): 4210 nM
GI50 (SF-295): 2210 nM
TGI (SF-295): 4650 nM
GI50 (SF-539): 1970 nM
TGI (SF-539): 3900 nM
GI50 (SNB-19): 1740 nM
TGI (SNB-19): 3420 nM
GI50 (SNB-75): 1490 nM
TGI (SNB-75): 3180 nM
GI50 (U-251): 1540 nM
TGI (U-251): 3090 nM
GI50 (LOX IMVI): 1680 nM
TGI (LOX IMVI): 3470 nM
GI50 (Malme-3M): 1960 nM
TGI (Malme-3M): 4030 nM
GI50 (M14): 1680 nM
TGI (M14): 3200 nM
GI50 (MDA-MB-435): 2110 nM
TGI (MDA-MB-435): 4170 nM
GI50 (SK-MEL-2): 1750 nM
TGI (SK-MEL-2): 3500 nM
GI50 (SK-MEL-28): 1910 nM
TGI (SK-MEL-28): 3470 nM
GI50 (SK-MEL-5): 1580 nM
TGI (SK-MEL-5): 3050 nM
GI50 (UACC-257): 2100 nM
TGI (UACC-257): 4050 nM
GI50 (UACC-62): 2020 nM
TGI (UACC-62): 3760 nM
GI50 (IGROV-1): 2570 nM
TGI (IGROV-1): 5380 nM
GI50 (OVCAR-3): 1670 nM
TGI (OVCAR-3): 3120 nM
GI50 (OVCAR-4): 1650 nM
TGI (OVCAR-4): 4010 nM
GI50 (OVCAR-5): 1600 nM
TGI (OVCAR-5): 3020 nM
GI50 (OVCAR-8): 2030 nM
TGI (OVCAR-8): 4300 nM
GI50 (NCI/ADR-RES): 7390 nM
GI50 (A498): 1750 nM
TGI (A498): 5550 nM
GI50 (ACHN): 1710 nM
TGI (ACHN): 3150 nM
GI50 (CAKI-1): 2270 nM
TGI (CAKI-1): 4670 nM
GI50 (RXF 393): 1660 nM
TGI (RXF 393): 3040 nM
GI50 (SN12C): 1670 nM
TGI (SN12C): 3200 nM
GI50 (TK-10): 1870 nM
TGI (TK-10): 3430 nM
GI50 (UO-31): 1990 nM
TGI (UO-31): 4680 nM
GI50 (PC-3): 1740 nM
TGI (PC-3): 3270 nM
GI50 (DU-145): 1730 nM
TGI (DU-145): 3100 nM
GI50 (MCF7): 1570 nM
TGI (MCF7): 3030 nM
GI50 (MDA-MB-231): 2070 nM
TGI (MDA-MB-231): 4790 nM
GI50 (Hs-578T): 2510 nM
TGI (Hs-578T): 7260 nM
GI50 (T47D): 2070 nM
TGI (T47D): 4810 nM
GI50 (MDA-MB-468): 1520 nM
TGI (MDA-MB-468): 2850 nM
